# Test results taken from ChEMBL document CHEMBL1806360, “Synthesis and biological evaluation of conformationally flexible as well as restricted dimers of monastrol and related dihydropyrimidones” (Eur J Med Chem, 2011).
# Active and inactive are the calls of the source. The rule behind the calls is not given here.
# System: HT-29
# Assay: Cytotoxicity against human HT-29 cells after 48 hrs by MTT assay
# Assay type: functional, cell-based
# Settings: HT-29, 48 h
row,Structure (SMILES),IC50 [µg/mL]
1,CCOC(=O)C1=C(C)NC(=S)NC1c1cccc(OCCCOc2cccc(C3NC(=S)NC(C)=C3C(=O)OCC)c2)c1 (configuration not stated),> 200
2,COC(=O)[C@@H]1CCCN1C(=O)C1=C(C)NC(=S)NC1c1ccc(OCCCCOc2ccc(C3NC(=S)NC(C)=C3C(=O)N3CCC[C@H]3C(=O)OC)cc2OC)c(OC)c1 (some centres not stated),> 200
3,COC(=O)[C@@H]1CCCN1C(=O)C1=C(C)NC(=S)NC1c1cccc(OCCCCOc2cccc(C3NC(=S)NC(C)=C3C(=O)N3CCC[C@H]3C(=O)OC)c2)c1 (some centres not stated),> 200

# System: Klebsiella pneumoniae
# Assay: Antibacterial activity against Klebsiella pneumoniae assessed as zone of inhibition at 50 ug/ml by agar plate method
# Assay type: functional, organism-based
# Settings: not given
# Procedure, shortened: (§1)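 Well diffusion on Mueller-Hinton agar. Inoculum from 3–5 colonies was grown in nutrient broth and adjusted to 0.5 McFarland (about 1 × 10⁸ CFU/mL), then swabbed over the plate. Compounds were dissolved in DMSO and added to duplicate 6 mm wells. Plates were incubated 18 h at 37 °C, and inhibition zone diameter was read to the nearest mm. Ciprofloxacin was the positive control and DMSO the negative control.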
row,Structure (SMILES),Activity
1,CCOC(=O)C1=C(C)NC(=S)NC1c1cccc(OCCCOc2cccc(C3NC(=S)NC(C)=C3C(=O)OCC)c2)c1 (configuration not stated),inactive

# System: Escherichia coli
# Assay: Antibacterial activity against Escherichia coli assessed as zone of inhibition at 100 ug/ml by agar plate method
# Assay type: functional
# Settings: read-out: IZ
# Procedure, shortened: as §1
row,Structure (SMILES),zone of inhibition at 100 µg/mL [mm]
1,CCOC(=O)C1=C(C)NC(=S)NC1c1cccc(OCCCOc2cccc(C3NC(=S)NC(C)=C3C(=O)OCC)c2)c1 (configuration not stated),20

# System: Staphylococcus epidermidis
# Assay: Antibacterial activity against Staphylococcus epidermidis assessed as zone of inhibition at 50 ug/ml by agar plate method
# Assay type: functional, organism-based
# Settings: not given
# Procedure, shortened: as §1
row,Structure (SMILES),Activity
1,CCOC(=O)C1=C(C)NC(=S)NC1c1cccc(OCCCOc2cccc(C3NC(=S)NC(C)=C3C(=O)OCC)c2)c1 (configuration not stated),inactive

# System: Pseudomonas aeruginosa
# Assay: Antibacterial activity against Pseudomonas aeruginosa assessed as zone of inhibition at 100 ug/ml by agar plate method
# Assay type: functional
# Settings: read-out: IZ
# Procedure, shortened: as §1
row,Structure (SMILES),zone of inhibition at 100 µg/mL [mm]
1,CCOC(=O)C1=C(C)NC(=S)NC1c1cccc(OCCCOc2cccc(C3NC(=S)NC(C)=C3C(=O)OCC)c2)c1 (configuration not stated),12

# System: A549
# Assay: Cytotoxicity against human A549 cells after 48 hrs by MTT assay
# Assay type: functional, cell-based
# Settings: A549, 48 h
# Procedure, shortened: (§2)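 MTT assay. Medium with 10% FBS and 2 mM L-glutamine was DMEM for A431 and Colo-205, RPMI for A549, and MEM for MCF-7. Cultures were preincubated 24 h at 37 °C, 5% CO2. 1 × 10⁴ cells (trypan blue count) were exposed to 200, 100, 50, 25 and 10 concentration levels for 48 h at 37 °C. MTT was added for 4 h, formazan dissolved in DMSO, and A570 read. IC50 was curve-fitted from viability versus untreated cells, three experiments.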
row,Structure (SMILES),IC50 [µg/mL]
1,CCOC(=O)C1=C(C)NC(=S)NC1c1cccc(OCCCOc2cccc(C3NC(=S)NC(C)=C3C(=O)OCC)c2)c1 (configuration not stated),120
2,COC(=O)[C@@H]1CCCN1C(=O)C1=C(C)NC(=S)NC1c1ccc(OCCCCOc2ccc(C3NC(=S)NC(C)=C3C(=O)N3CCC[C@H]3C(=O)OC)cc2OC)c(OC)c1 (some centres not stated),> 200
3,COC(=O)[C@@H]1CCCN1C(=O)C1=C(C)NC(=S)NC1c1cccc(OCCCCOc2cccc(C3NC(=S)NC(C)=C3C(=O)N3CCC[C@H]3C(=O)OC)c2)c1 (some centres not stated),> 200

# System: Staphylococcus aureus
# Assay: Antibacterial activity against Staphylococcus aureus assessed as zone of inhibition at 100 ug/ml by agar plate method
# Assay type: functional
# Settings: read-out: IZ
# Procedure, shortened: as §1
row,Structure (SMILES),zone of inhibition at 100 µg/mL [mm]
1,CCOC(=O)C1=C(C)NC(=S)NC1c1cccc(OCCCOc2cccc(C3NC(=S)NC(C)=C3C(=O)OCC)c2)c1 (configuration not stated),10

# System: Escherichia coli
# Assay: Antibacterial activity against Escherichia coli assessed as zone of inhibition at 50 ug/ml by agar plate method
# Assay type: functional, organism-based
# Settings: not given
# Procedure, shortened: as §1
row,Structure (SMILES),Activity
1,CCOC(=O)C1=C(C)NC(=S)NC1c1cccc(OCCCOc2cccc(C3NC(=S)NC(C)=C3C(=O)OCC)c2)c1 (configuration not stated),inactive

# System: A-431
# Assay: Cytotoxicity against human A431 cells after 48 hrs by MTT assay
# Assay type: functional, cell-based
# Settings: A-431, 48 h
# Procedure, shortened: as §2
row,Structure (SMILES),IC50 [µg/mL]
1,CCOC(=O)C1=C(C)NC(=S)NC1c1cccc(OCCCOc2cccc(C3NC(=S)NC(C)=C3C(=O)OCC)c2)c1 (configuration not stated),76
2,COC(=O)[C@@H]1CCCN1C(=O)C1=C(C)NC(=S)NC1c1ccc(OCCCCOc2ccc(C3NC(=S)NC(C)=C3C(=O)N3CCC[C@H]3C(=O)OC)cc2OC)c(OC)c1 (some centres not stated),190
3,COC(=O)[C@@H]1CCCN1C(=O)C1=C(C)NC(=S)NC1c1cccc(OCCCCOc2cccc(C3NC(=S)NC(C)=C3C(=O)N3CCC[C@H]3C(=O)OC)c2)c1 (some centres not stated),148

# System: MCF7
# Assay: Cytotoxicity against human MCF7 cells after 48 hrs by MTT assay
# Assay type: functional, cell-based
# Settings: MCF7, 48 h
# Procedure, shortened: as §2
row,Structure (SMILES),IC50 [µg/mL]
1,CCOC(=O)C1=C(C)NC(=S)NC1c1cccc(OCCCOc2cccc(C3NC(=S)NC(C)=C3C(=O)OCC)c2)c1 (configuration not stated),16
2,COC(=O)[C@@H]1CCCN1C(=O)C1=C(C)NC(=S)NC1c1ccc(OCCCCOc2ccc(C3NC(=S)NC(C)=C3C(=O)N3CCC[C@H]3C(=O)OC)cc2OC)c(OC)c1 (some centres not stated),169
3,COC(=O)[C@@H]1CCCN1C(=O)C1=C(C)NC(=S)NC1c1cccc(OCCCCOc2cccc(C3NC(=S)NC(C)=C3C(=O)N3CCC[C@H]3C(=O)OC)c2)c1 (some centres not stated),128

# System: COLO 205
# Assay: Cytotoxicity against human COLO205 cells after 48 hrs by MTT assay
# Assay type: functional, cell-based
# Settings: COLO 205, 48 h
# Procedure, shortened: as §2
row,Structure (SMILES),IC50 [µg/mL]
1,CCOC(=O)C1=C(C)NC(=S)NC1c1cccc(OCCCOc2cccc(C3NC(=S)NC(C)=C3C(=O)OCC)c2)c1 (configuration not stated),144
2,COC(=O)[C@@H]1CCCN1C(=O)C1=C(C)NC(=S)NC1c1ccc(OCCCCOc2ccc(C3NC(=S)NC(C)=C3C(=O)N3CCC[C@H]3C(=O)OC)cc2OC)c(OC)c1 (some centres not stated),154
3,COC(=O)[C@@H]1CCCN1C(=O)C1=C(C)NC(=S)NC1c1cccc(OCCCCOc2cccc(C3NC(=S)NC(C)=C3C(=O)N3CCC[C@H]3C(=O)OC)c2)c1 (some centres not stated),154

# System: Staphylococcus epidermidis
# Assay: Antibacterial activity against Staphylococcus epidermidis assessed as zone of inhibition at 100 ug/ml by agar plate method
# Assay type: functional
# Settings: read-out: IZ
# Procedure, shortened: as §1
row,Structure (SMILES),zone of inhibition at 100 µg/mL [mm]
1,CCOC(=O)C1=C(C)NC(=S)NC1c1cccc(OCCCOc2cccc(C3NC(=S)NC(C)=C3C(=O)OCC)c2)c1 (configuration not stated),15

# System: Bacillus subtilis
# Assay: Antibacterial activity against Bacillus subtilis assessed as zone of inhibition at 100 ug/ml by agar plate method
# Assay type: functional
# Settings: read-out: IZ
# Procedure, shortened: as §1
row,Structure (SMILES),zone of inhibition at 100 µg/mL [mm]
1,CCOC(=O)C1=C(C)NC(=S)NC1c1cccc(OCCCOc2cccc(C3NC(=S)NC(C)=C3C(=O)OCC)c2)c1 (configuration not stated),8

# System: Nucleic Acid
# Assay: Binding affinity to calf thymus DNA assessed as change in melting temperature at compound to DNA ratio of 1:5 after 18 hrs at pH 7
# Assay type: nucleic-acid assay
# Settings: Bos taurus
# Procedure, shortened: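 Thermal melting of calf thymus DNA in 10 mM sodium phosphate with 1 mM Na2EDTA, pH 7.00. Compound was added from DMSO stock at a fixed 1:5 compound:DNA molar ratio. The mix was incubated 18 h at 37 °C, then A260 was monitored while heating at 1 °C/min over 40–90 °C. ΔTm is relative to DNA alone.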
row,Structure (SMILES),ΔTm [°C]
1,CCOC(=O)C1=C(C)NC(=S)NC1c1cccc(OCCCOc2cccc(C3NC(=S)NC(C)=C3C(=O)OCC)c2)c1 (configuration not stated),0.1

# System: MCF7
# Assay: Ratio IC50 for monastrol to compound for human MCF7 cells
# Assay type: functional
# Settings: not given
row,Structure (SMILES),Ratio IC50
1,CCOC(=O)C1=C(C)NC(=S)NC1c1cccc(OCCCOc2cccc(C3NC(=S)NC(C)=C3C(=O)OCC)c2)c1 (configuration not stated),3

# System: Klebsiella pneumoniae
# Assay: Antibacterial activity against Klebsiella pneumoniae assessed as zone of inhibition at 100 ug/ml by agar plate method
# Assay type: functional
# Settings: read-out: IZ
# Procedure, shortened: as §1
row,Structure (SMILES),zone of inhibition at 100 µg/mL [mm]
1,CCOC(=O)C1=C(C)NC(=S)NC1c1cccc(OCCCOc2cccc(C3NC(=S)NC(C)=C3C(=O)OCC)c2)c1 (configuration not stated),5

# System: Bacillus subtilis
# Assay: Antibacterial activity against Bacillus subtilis assessed as zone of inhibition at 50 ug/ml by agar plate method
# Assay type: functional, organism-based
# Settings: not given
# Procedure, shortened: as §1
row,Structure (SMILES),Activity
1,CCOC(=O)C1=C(C)NC(=S)NC1c1cccc(OCCCOc2cccc(C3NC(=S)NC(C)=C3C(=O)OCC)c2)c1 (configuration not stated),inactive
